Screens as filed in PubChem.
In the library only some 2.6% were active in any assay of this set; here they are far more common.
core dimer inh: inhibitors of HCV core protein dimerization, primary screen, biochemical, TR-FRET, high-throughput | TR-FRET GST/Flag-core106 dimerization, 1536-well | inhibition, % at 5 µM | 0.33% of 300,000 active | AID 1899, 2009;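 active = inhibition above the mean of all tested compounds plus 3 SD, set per screening campaign, cut at about 45% in these data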
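assay system = GST-tagged and Flag-tagged HCV core protein residues 1-106 | controls = unlabelled core106 and no-GST-core106 wells | incubation = compound-protein-antibody incubation 4 h at 22.5 °C | probe or stimulus = Eu donor and XL665 acceptor anti-tag antibodies | read-out = % inhibition based on acceptor/donor emission ratio | signal = TR-FRET 671 and 617 nm emission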
ABHD5 PLIN5 PPI: ABHD5-PLIN5 interaction inhibitors, primary screen, cell lysate, split luciferase complementation, luminescence; Perilipin-5 (Homo sapiens) + 1-acylglycerol-3-phosphate O-acyltransferase ABHD5 (Homo …; Split G. princeps luciferase complementation, 4 h; inhibition, % at 4 µM; 0.78% of 360,000 active; AID 602281, 2012;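 active = inhibition above the mean inhibition across every tested compound plus 3 SD, cut at about 22% in these data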;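 note: 0% = DMSO only wells and the 100% control is not disclosed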
NadD block: inhibitors of S. aureus NadD, primary screen, biochemical, colorimetric, uHTS. Nicotinate-nucleotide adenylyltransferase NadD (Staphylococcus aureus N315). purified NadD enzyme, colorimetric absorbance read-out. inhibition, % at 20 µM. 0.78% of 360,000 active. AID 602399, 2012; in the data active = inhibition above about 26%
rCAG binder: binders of r(CAG) RNA repeats, primary screen, biochemical, fluorescence; 1.3% of 370,000 active; inhibition, % at 3 µM; r(CAG) RNA repeat, TO-PRO-1 dye displacement fluorescence;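 active = inhibition above the plate cutoff, the mean of all test compounds on that plate plus 3 SD, cut at about 35% in these data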;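 note: 0% = DMSO alone and 100% = 100 µM mitoxantrone as full dye displacement; higher means more dye released from RNA so lower well fluorescence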
NadD inh conf: inhibitors of S. aureus NadD, confirmation, biochemical, colorimetric, single concentration. shares compounds with NadD block. purified S. aureus NadD, colorimetric enzyme assay. inhibition, % at 20 µM. 13% of 2,000 active; in the data active = inhibition mostly above about 42%, no sharp cut-off; inactive = mostly below about 42%
* = called active by the depositor; · = not tested or not shown.

SMILES	core dimer inh	ABHD5 PLIN5 PPI	NadD block	rCAG binder	NadD inh conf
O=C(N/N=C\c1ccc(-c2ccccc2[N+](=O)[O-])o1)C1COc2cc3ccccc3cc2O1 (centres undefined)	30	-63	42*	20	46
Cc1nn(Cc2c(Cl)cccc2Cl)c(C)c1NC(=O)c1cnn2c(C(F)F)cc(-c3ccccc3)nc12	23	4	43*	2	1
S=c1[nH]nc(COc2ccc(Cl)cc2)n1C1CCCCC1	3	-19	35*	5	33
COc1ccc(/C=N/n2c(-c3n[nH]c4c3CCC4)n[nH]c2=S)cc1	2	-3	7	2	·
Cc1ccccc1-n1c(SCC(=O)N/N=C/C=C/c2ccccc2[N+](=O)[O-])nc2ccccc2c1=O	26	2	33*	16	18
CCOc1cc(/C=C/c2nc3cc(C)c(C)cc3s2)ccc1OCC(=O)N1CCOCC1	7	2	9	1	·
O=C(CNC(=O)c1ccco1)N/N=C/c1ccc(O)c([N+](=O)[O-])c1	-8	2	-1	5	·
COCCNc1nc(-c2cc(C)n(CCc3ccc(OC)cc3)c2C)cs1	43	-8	36*	11	21
Cc1nc(NC(=O)c2ccco2)sc1-c1csc(Nc2ccc(Cl)cc2)n1	12	-9	36*	31	36
Cc1c[nH]c2cccc(-c3ccccc3)c12	·	·	·	4	·
COc1cc(/C=C(\C#N)c2nc3ccccc3[nH]2)ccc1Oc1ccc([N+](=O)[O-])cn1	9	-1	33*	17	18
O=C(c1[nH]nc2c1CCc1ccccc1-2)N1CCN(Cc2ccc3c(c2)OCO3)CC1	3	8	5	·	·
COc1ccc(C(=O)CC(Sc2ccccc2N)c2ccc(OC)cc2)cc1 (centres undefined)	·	21	2	9	·
COc1ccc(OC)c(S(=O)(=O)CC(=O)c2cc3ccc(OC)cc3oc2=O)c1	62*	-9	36*	·	27
COc1ccc(-c2nnc(NC(=O)c3ccc(S(=O)(=O)N4CCc5ccccc5C4)cc3)o2)cc1	-4	0	84*	·	14
CSc1nc(NCCN(C)C)c2sc3nc(-c4ccco4)c4c(c3c2n1)CCC4	·	-1	-4	7	·
CN(C)c1ccc(C(CN)c2c[nH]c3ccccc23)cc1 (centres undefined)	-1	5	31*	13	11
COc1ccccc1CNC(=O)CSc1ccc(-c2cccs2)nn1	3	1	-1	-3	·
O=C(CSc1nc2ccccc2nc1N1CCCC1)N1CCN(C(c2ccccc2)c2ccccc2)CC1	·	·	·	8	·
COc1cccc(C2NC(=S)NC3=C2CCc2ccccc23)c1 (centres undefined)	1	-7	13	1	·
CC(=O)CC1c2cc(F)ccc2C=C(c2ccsc2)N1c1ccc(C#Cc2cncn2C)cc1 (centres undefined)	·	10	42*	16	38
Nc1nc(-c2cccc(NS(=O)(=O)c3ccccc3)c2)cs1	-7	-4	-1	7	·
Cc1cccc(N2CCN(C(=O)CCCCCn3c(=S)[nH]c4ccc(N5CCOCC5)cc4c3=O)CC2)c1C	29	-5	46*	5	6
Cc1ccc(-n2nc3c(c2NC(=O)/C=C\c2ccc4c(c2)OCO4)CSC3)c(C)c1	4	2	31*	15	57*
Cc1ccc(NS(=O)(=O)c2cc(NC(=O)c3ccc4c(c3)NC(=O)CS4)ccc2Cl)c(C)c1	37	-1	37*	15	52*
SMILES	core dimer inh	ABHD5 PLIN5 PPI	NadD block	rCAG binder	NadD inh conf
CC(C)C[C@H]1CN(CCCC[C@H]2CNC(=O)C(=O)N2CCc2ccccc2)C(=O)C(=O)N1CCc1ccccc1	·	-1	11	2	·
Cc1cc2oc(=O)sc2cc1NS(=O)(=O)c1cccc2cccnc12	-6	-11	1	13	·
C#CCN(C[C@H]1[C@H](OC(=O)Nc2cccs2)[C@H](OC(=O)Nc2cccs2)C[C@H]2C(=O)N(c3ccccc3)C(=O)[C@@H]12)S(=O)(=O)c1ccc(C)cc1	·	9	35*	26	50*
CCn1nnnc1NCc1cccn1C	5	2	35*	14	22
COc1ccc(-c2cc(-c3ccco3)[nH]c(=O)c2C#N)cc1	8	0	2	15	·
O=C(O)c1ccccc1N/N=C/c1c(Sc2nnnn2-c2ccccc2)nc2ccccn2c1=O	5	2	3	9	·
O=C(Nc1ccc(Cl)cc1)c1nc[nH]c1C(=O)NCCN(CCNC(=O)c1[nH]cnc1C(=O)Nc1ccc(Cl)cc1)CCNC(=O)c1[nH]cnc1C(=O)Nc1ccc(Cl)cc1	·	4	57*	·	3
Cc1cc2nc(-c3ccc(SCC(=O)Nc4ccc(S(=O)(=O)N5CCCC5)cc4)nc3)[nH]c2cc1C	-62	-8	40*	16	11
CCOc1ccc(C(=O)N/N=C/c2ccc(-c3ccc(S(=O)(=O)Nc4ncccn4)cc3)o2)cc1	1	0	33*	57*	53*
Cc1ccccc1CN1C(=O)C(C)Sc2ccc(-c3ccco3)cc21 (centres undefined)	·	13	43*	31	50*
O=C(O)CCCC(=O)Nc1cccc(C(=O)Nc2ccccc2C(=O)O)c1	-2	-1	7	5	·
CC(C)C[C@H]1CNC(=S)N1C[C@H]1CCCN1C[C@H](CC(C)C)N1C[C@H](Cc2ccc(O)cc2)N(CC2CCCCC2)C1=S	·	8	41*	6	11
Clc1ccc(-c2nc3ccc(Cl)cn3c2Cc2cccc(Cl)c2)cc1	·	-4	20	28	·
O=C(Nc1ncc(Cc2ccccc2Cl)s1)c1ccc(-c2cccc([N+](=O)[O-])c2)o1	11	0	36*	8	3
Cc1cccc(NC(=O)c2nc[nH]c2C(=O)NCCN(CCNC(=O)c2[nH]cnc2C(=O)Nc2cccc(C)c2)CCNC(=O)c2[nH]cnc2C(=O)Nc2cccc(C)c2)c1	·	-32	42*	7	-1
COc1ccccc1Cc1c(-c2ccco2)nc2cc(C)c(Br)c(C)n12	·	58*	60*	31	21
Cc1cccc(-n2nc3c(c2NC(=O)c2ccco2)CSC3)c1C	49*	-2	44*	25	73*
